Screening data from PubChem.
Granule exo inh = blocks lytic granule exocytosis. inhibition, % at 10 µM. TALL-104 LAMP-1 surface exposure, flow cytometry; cells stimulated with thapsigargin and PMA. 0.66% of 360,000 active;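 active = inhibition above about 55%, limit read from the data; inconclusive = no clear call, values can overlap the other calls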
HNF4A DNA FP = change in binding of human HNF4 alpha to DNA | P41235 | HNF4a-FITC DNA binding, fluorescence polarization, 1 h | activity change, % at 10 µM | 0.3% of 360,000 active | AID 1224865; in the data active = activity change above about 30%, passing the limit was not always enough
Target sequence (P41235 whole entry, looked up): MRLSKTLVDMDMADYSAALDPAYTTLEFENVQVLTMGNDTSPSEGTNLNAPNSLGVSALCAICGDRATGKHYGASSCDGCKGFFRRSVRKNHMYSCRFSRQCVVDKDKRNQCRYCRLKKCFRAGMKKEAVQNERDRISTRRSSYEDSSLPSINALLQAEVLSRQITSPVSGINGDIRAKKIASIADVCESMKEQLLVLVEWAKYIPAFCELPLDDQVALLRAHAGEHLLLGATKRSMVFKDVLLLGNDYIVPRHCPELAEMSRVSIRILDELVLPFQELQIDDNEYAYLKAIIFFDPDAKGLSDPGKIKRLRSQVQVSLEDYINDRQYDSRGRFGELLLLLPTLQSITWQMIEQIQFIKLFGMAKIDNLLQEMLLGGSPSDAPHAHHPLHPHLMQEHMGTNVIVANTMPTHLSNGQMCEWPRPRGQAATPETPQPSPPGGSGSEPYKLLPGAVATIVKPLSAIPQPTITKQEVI
DSG3 Ab inh = human desmoglein-3 autoantibody binding inhibition | P32926 | DSG3-coupled beads, scFv-anti-DSG3-GFP binding, flow cytometry; stronger effect = lower value | binding (percent of control), % at 10 µM | 0.48% of 310,000 active | AID 588358;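 active = binding more than 3 SD below its plate's average and above zero; inconclusive = below that plate limit but binding exactly zero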;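 also: hits lower antibody fragment binding to DSG3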
Myeloid diff MLP = compounds promoting myeloid differentiation. ER-HoxA9 myeloid progenitors, lysozyme-GFP differentiation, flow cytometry. calls only at 10 µM. 1% of 360,000 active;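 active = normalized GFP-positive differentiation at or above the plate's own cutoff, the solvent-only control mean plus 3 SD; inconclusive = no clear call, values can overlap the other calls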;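 also: cells exposed to compound for four days before flow analysis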
SENP1 FRET inh = SENP1 (human) catalytic domain inhibition; Q9P0U3; recombinant SENP1 catalytic domain, CyPet-SUMO1-YPet FRET cleavage; AID 624204; inhibition, % at 10 µM; 0.21% of 360,000 active;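 active = inhibition at least 30% at 10 µM, raw YFP signal under a set limit, fluorescence ratio 0.5 to 1.5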
Target sequence (Q9P0U3 419-644 limits assumed): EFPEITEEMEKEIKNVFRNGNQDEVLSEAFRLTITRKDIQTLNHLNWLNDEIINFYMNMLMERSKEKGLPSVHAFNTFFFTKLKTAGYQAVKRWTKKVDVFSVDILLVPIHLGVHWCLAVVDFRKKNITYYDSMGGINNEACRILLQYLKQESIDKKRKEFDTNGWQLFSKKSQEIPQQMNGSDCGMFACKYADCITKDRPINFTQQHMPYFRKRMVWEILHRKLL
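material = recombinant human SENP1 catalytic domain, His6-tagged | quantity = 20 pM enzyme | reagent = 25 nM SUMO1 FRET substrate | compound dosing = 10 µM single point, 0.5% DMSO | timing = 50 min enzyme reaction, room temperature, light-protected | detection = FRET, CFP and YFP emission | control set = no-enzyme low, enzyme-DMSO high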
Cardio protect = protects H9c2 cardiomyocytes from peroxide injury; H2O2 injury protection, ATPLite, 2 h; protection from H2O2 cell death, % at 20 µM; 0.63% of 360,000 active;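 active = compounds giving at least 50% protection of heart cells from peroxide-induced death in the single-dose screen, raw or plate-pattern-corrected value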
Granule exo CP1 = lytic granule exocytosis inhibition; shares compounds with Granule exo inh; TALL-104 cells, LAMP-1 externalization, flow cytometry; stimulated with PMA plus thapsigargin; inhibition, % at 10 µM; 11% of 1,500 active; AID 651954; in the data active = inhibition above about 60%
Each line names hits and unclear results; the compound was inactive in the other large screens (follow-up assays come after a bar, where shown). An excerpt weighted towards active compounds, which were near 3% of everything screened.

O=C(Nc1ccccc1Cl)c1ccc2nccnc2c1	Myeloid diff MLP inconclusive (no result: DSG3 Ab inh)
COc1cc(C(C)=O)ccc1OCCN1CCC(Cc2ccccc2)CC1	Granule exo inh 56.5 | Granule exo CP1 inactive
CC1CCN(S(=O)(=O)c2ccc(NC(=O)[C@@H]3CCCN3C(=O)c3cccs3)cc2)CC1	none (no result: DSG3 Ab inh)
CCN(CC)S(=O)(=O)c1ccc(N2CCCC2)c(NC(=O)c2ccc(OC)cc2OC)c1	Granule exo inh 72 | Granule exo CP1 inactive
CCN(C(=O)Cc1c(C(=O)O)n(C)c2ccccc12)c1cccc(C)c1	none
O=C(O)CSc1cc(NS(=O)(=O)c2cccc([N+](=O)[O-])c2)c2ccccc2c1O	Granule exo inh 75.1 | Granule exo CP1 inactive
COC(C[C@@H](O)[C@H](C)[C@@H](O)COCc1ccccc1)OC	Granule exo inh 69.5 | Granule exo CP1 inactive
CCCN(C(=O)CSCc1ccc(Cl)cc1)c1c(N)n(Cc2ccccc2)c(=O)[nH]c1=O	none (no result: Myeloid diff MLP)
CCOc1ccccc1CNC(c1ccccc1)c1ccccc1	Granule exo inh 59.2 | Granule exo CP1 inactive
O=C(CSc1nc2ccccc2[nH]1)c1c[nH]c2ccccc12	none
CN(C)C(=O)COc1ccc2c(-c3ccccc3)cc(=O)oc2c1	none
COc1cc(C(C)=O)ccc1OCCCN1CCC(Cc2ccccc2)CC1	Granule exo inh 64.2 | Granule exo CP1 inactive
COCCN(CC1CCCN(C2Cc3ccccc3C2)C1)C(=O)CSC (centres undefined)	none
CCC(C)[C@H](NC(=O)Nc1ccccc1F)C(=O)OC (some centres undefined)	Granule exo inh 82.9 (no result: DSG3 Ab inh) | Granule exo CP1 inactive
COc1cccc(NC(=O)Nc2nc(-c3ccc(OC)c(OC)c3)cs2)c1	Granule exo inh 77.8 | Granule exo CP1 86.7
CC(C)Cn1c(N)c(S(=O)(=O)c2cccs2)c2nc3ccccc3nc21	Granule exo inh 80.0 | Granule exo CP1 inactive
CCCCn1c(=O)[nH]c(=O)c2c1nc(-c1ccc(-c3ccccc3Br)o1)n2CCOC	Granule exo inh 55.9 | Granule exo CP1 inactive
COc1cccc(C2Nc3ccccc3C(=O)N2c2ccc(F)cc2)c1O (centres undefined)	Granule exo inh 66.3 | Granule exo CP1 inactive
CC(C)C(NS(=O)(=O)c1ccccc1F)C(=O)N1CCc2ccccc2C1 (centres undefined)	none
CSc1ncccc1C(=O)OCC(=O)NC1CCC(C)CC1 (centres undefined)	none
O=S(=O)(c1ccccc1)c1nnn2c1nc(NC1CCN(Cc3ccccc3)CC1)c1cc(Cl)ccc12	Granule exo inh 63.8, Myeloid diff MLP inconclusive | Granule exo CP1 69.2
O=C(O)C1Nc2c(C(F)(F)F)ccc(Cl)c2C2C=CCC12 (centres undefined)	none
CCN=C1S/C(=C\c2ccc(N3CCOCC3)cc2C)C(=O)N1CC	none
COc1ccc(Cn2nnnc2C(C(C)C)N(Cc2ccco2)Cc2cccs2)cc1 (centres undefined)	Granule exo inh 57.2 (no result: DSG3 Ab inh) | Granule exo CP1 inactive
CCOc1ccccc1CN1CCN(Cc2[nH]c3ccccc3c2C)CC1CCO (centres undefined)	Granule exo inh 67 | Granule exo CP1 inactive
Cc1ccc(S(=O)(=O)Nc2c(O)ccc3ccccc23)cc1	Granule exo inh 81.9 | Granule exo CP1 inactive
Cc1cc(Br)cn2c(Cc3ccsc3)c(-c3ccc(Cl)cc3)nc12	none (no result: DSG3 Ab inh)
Cc1ccc(C)c(NC(=O)COC(=O)c2cc(=O)c3ccccc3o2)c1	Granule exo inh 73.3 | Granule exo CP1 inactive
CC(=O)Nc1cc(-c2ccc(CO)cc2)cn2c(-c3cccc(C(F)(F)F)c3)cnc12	none (no result: DSG3 Ab inh)
CCc1ccc(S(=O)(=O)Nc2cc(SCC(=O)O)c(O)c3ccccc23)cc1	Granule exo inh 66.9 | Granule exo CP1 inactive
C(=Nn1cnnc1)c1ccc2c(c1)CCC2	none
COc1ccc(/C=C/C(=O)N2CCCc3ccccc32)c(OC)c1	Granule exo inh 71.5 | Granule exo CP1 inactive
NC1=NC[C@H](Cc2ccc(O)cc2)N1CC1CCCCC1	Granule exo inh 65.4 | Granule exo CP1 inactive
CC1(C)Cc2c(cnn2-c2ccccc2)C(NC(=O)c2ccoc2)C1 (centres undefined)	none (no result: DSG3 Ab inh)
CCCn1ncc(C(=O)NC2CCCN(Cc3ccc(Cl)cc3)C2)c1C (centres undefined)	none
Cc1nn(C2CCS(=O)(=O)C2)c(C)c1CN(C)C(=O)c1ccc(S(=O)(=O)N(C)C)cc1 (centres undefined)	none
Cc1ccc(C)c(NC(=O)CN(C)C(=O)c2ccc(-c3cccc(C(F)(F)F)c3)o2)c1	none
CCc1ccc2nc(N(CCCN(C)C)C(=O)c3ccc(S(=O)(=O)N4CCc5ccccc5C4)cc3)sc2c1	Granule exo inh 77.3 (no result: DSG3 Ab inh, Myeloid diff MLP) | Granule exo CP1 86.8
COc1cccc(C(=O)NCC(c2cccs2)N2CCc3ccccc32)c1 (centres undefined)	none
COC(=O)c1cn(C(=O)c2cc(Br)ccc2Cl)c2ccccc12	Granule exo inh 71.7 | Granule exo CP1 inactive
CC1(C)Cc2c(c(N3CCOCC3)nc3sc(C(N)=O)c(N)c23)CO1	none
Cc1ccccc1NC(=S)/C(=C(\[O-])c1ccc(C)c([N+](=O)[O-])c1)[n+]1ccccc1	none
CC(C)Nc1nc(NCCOc2ccccc2Cl)c2sc(-c3ccccc3)cc2n1	Granule exo inh 58.1 (no result: DSG3 Ab inh) | Granule exo CP1 inactive
COC(=O)C1=CN(c2ccc(C(C)(C)C)cc2)C(N)=C(C#N)C1c1cccc2ccccc12 (centres undefined)	none (no result: DSG3 Ab inh, Cardio protect)
Cc1ccc(C)c(NC(=O)C(c2ccccc2)N2CCOCC2)c1 (centres undefined)	none
COc1ccccc1N(C)S(=O)(=O)c1ccc(Cl)c(C(=O)OCc2c(C)noc2C)c1	Granule exo inh 76.0 | Granule exo CP1 inactive
CCc1nc2sc(C(C)=O)c(N)c2c2c1CCCC2	Granule exo inh 63.8 | Granule exo CP1 inactive
CCOc1ccccc1CNC(=O)C1CCN(c2nnc(C)c3c(C)n(-c4ccc(C)cc4)nc23)CC1	Granule exo inh 57.6, Myeloid diff MLP inconclusive | Granule exo CP1 88.5
CCCCNC(=O)C(NC(=O)c1cccc(C(F)(F)F)c1)C(=O)c1ccccc1 (centres undefined)	none (no result: DSG3 Ab inh)
COc1cccc(C(C(=O)NC2CCCCC2)N(C(=O)c2ccco2)c2ccccc2OC)c1 (centres undefined)	Granule exo inh 89.1 | Granule exo CP1 inactive
O=C(O)Cc1c(C(=O)O)[nH]c2ccc(C(=O)O)cc12	none
COC(=O)CNc1nc(-c2cccnc2)nc2ccccc12	none
CN1CCN(c2cc(-c3ccccc3)nc3cc(-c4ccc(F)cc4)nn23)CC1	Granule exo inh 103.4 | Granule exo CP1 100.2
O=C(/C=C/c1ccco1)NC(=S)Nc1ccccc1O	none
O=C(CCN1CCN(c2ccccc2)CC1)c1ccc(Br)cc1	Granule exo inh 56.1 | Granule exo CP1 inactive
COc1ccc(OC)c(CNC(=O)Cc2c(C(=O)O)[nH]c3ccc(Cl)cc23)c1	none
O=C(NNC(=S)Nc1ccccc1)c1cc(-c2cccnc2)nc2ccccc12	none
COC(=O)[C@@]12C[C@@H](CC(=O)N3CCCC3)C(=O)N(Cc3cccc4ccccc34)C1=CCC(C)(C)C2	none (no result: DSG3 Ab inh, Cardio protect)
CCn1c(O)c(/C=C/C=C/C=Nc2ccccc2)sc1=S	none
O=C(NNC(=O)c1cc(Br)ccc1Cl)c1csc(N2CCOCC2)n1	none
